Measured values published in ChEMBL document CHEMBL3994589, “Total Synthesis and in Vitro Anti-Tumor-Promoting Activities of Racemic Acetophenone Monomers from Acronychia trifoliolata” (J Nat Prod, 2016).

system: not listed separately; experiment: Cytotoxicity against human Raji cells assessed as cell viability at 1000 molar ratio per TPA after 48 hrs by trypan blue staining based method; conditions: read-out: Activity
Summary of the method: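 Raji cells exposed to test compounds at 1000 mol ratio to TPA (TPA 32 pmol/mL) in the EBV-EA activation assay; viability of treated cells scored by trypan blue staining and reported as percentage.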

| SMILES | viability at 48 h, 1000 molar ratio per TPA |
| --- | --- |
| COc1c2c(c(CC=C(C)C)c(O)c1C(C)=O)OC(C)(C)C(O)C2 (racemic) | 60% |
| COc1c(CC=C(C)C)c2c(c(OC(C)=O)c1C(C)=O)CC(C(C)(C)O)O2 (stereo not given) | 60% |
| COc1c(CCC(C)C)c2c(c(O)c1C(C)=O)CC(O)C(C)(C)O2 (stereo not given) | 60% |
| COc1c(CC=C(C)C)c(O)c2c(c1C(C)=O)OC(C)(C)C(O)C2 (racemic) | 60% |
| COc1c2c(c(CC=C(C)C)c(O)c1C(C)=O)OC(C(C)(C)O)C2 (racemic) | 60% |
| COc1c2c(c(CCC(C)C)c(O)c1C(C)=O)OC(C)(C)C(O)C2 (racemic) | 60% |
| COc1c(CC=C(C)C)c2c(c(O)c1C(C)=O)CC(O)C(C)(C)O2 (racemic) | 60% |
| COc1c2c(c(CC=C(C)C)c(OC(C)=O)c1C(C)=O)OC(C(C)(C)O)C2 (stereo not given) | 60% |
| COc1c(CC=C(C)C)c2c(c(O)c1C(C)=O)CC(C(C)(C)O)O2 (racemic) | 60% |
| COc1c2c(cc(O)c1C(C)=O)OC(O)C2 (racemic) | 60% |

system: not listed separately; experiment: Inhibition of TPA-induced EBV-early antigen activation in human Raji cells after 48 hrs by indirect immunofluorescence method; assay type: cell-based, human gammaherpesvirus 4; conditions: not given
Summary of the method: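 EBV-EA activation induced in Raji cells by 32 pmol/mL TPA, with compounds tested over molar ratios relative to TPA. IC50 is the compound concentration inhibiting 50% of the positive control activated with 32 nM TPA.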

| SMILES | IC50 |
| --- | --- |
| COc1c(CC=C(C)C)c2c(c(OC(C)=O)c1C(C)=O)CC(C(C)(C)O)O2 (stereo not given) | 15 µM |
| COc1c2c(c(CC=C(C)C)c(OC(C)=O)c1C(C)=O)OC(C(C)(C)O)C2 (stereo not given) | 9.6 µM |
| COc1c2c(cc(O)c1C(C)=O)OC(O)C2 (racemic) | 15.7 µM |
| COc1cc(/C=C/C(=O)CC(=O)/C=C/c2ccc(O)c(OC)c2)ccc1O [CURCUMIN] | 12.1 µM |

Now those with a lower IC50, led by results:

| IC50 | SMILES |
| --- | --- |
| 7.3 µM | COc1c2c(c(CC=C(C)C)c(O)c1C(C)=O)OC(C)(C)C(O)C2 (racemic) |
| 8.1 µM | COc1c(CCC(C)C)c2c(c(O)c1C(C)=O)CC(O)C(C)(C)O2 (stereo not given) |
| 8.4 µM | COc1c(CC=C(C)C)c(O)c2c(c1C(C)=O)OC(C)(C)C(O)C2 (racemic) |
| 7.7 µM | COc1c2c(c(CC=C(C)C)c(O)c1C(C)=O)OC(C(C)(C)O)C2 (racemic) |
| 9.3 µM | COc1c2c(c(CCC(C)C)c(O)c1C(C)=O)OC(C)(C)C(O)C2 (racemic) |
| 8.9 µM | COc1c(CC=C(C)C)c2c(c(O)c1C(C)=O)CC(O)C(C)(C)O2 (racemic) |
| 8 µM | COc1c(CC=C(C)C)c2c(c(O)c1C(C)=O)CC(C(C)(C)O)O2 (racemic) |

system: human gammaherpesvirus 4; experiment: Inhibition of TPA-induced EBV-early antigen activation in human Raji cells assessed as reduction in EBV-EA positive cells at 10 molar ratio per TPA after 48 hrs by indirect immunofluorescence method relative to TPA; values are per cent of control; conditions: not given

| SMILES | level, % of control |
| --- | --- |
| COc1c2c(c(CC=C(C)C)c(O)c1C(C)=O)OC(C)(C)C(O)C2 (racemic) | 92.4% |
| COc1c(CC=C(C)C)c2c(c(OC(C)=O)c1C(C)=O)CC(C(C)(C)O)O2 (stereo not given) | 100% |
| COc1c(CCC(C)C)c2c(c(O)c1C(C)=O)CC(O)C(C)(C)O2 (stereo not given) | 97.8% |
| COc1c(CC=C(C)C)c(O)c2c(c1C(C)=O)OC(C)(C)C(O)C2 (racemic) | 96.6% |
| COc1c2c(c(CC=C(C)C)c(O)c1C(C)=O)OC(C(C)(C)O)C2 (racemic) | 93.3% |
| COc1c2c(c(CCC(C)C)c(O)c1C(C)=O)OC(C)(C)C(O)C2 (racemic) | 97.7% |
| COc1c(CC=C(C)C)c2c(c(O)c1C(C)=O)CC(O)C(C)(C)O2 (racemic) | 96.9% |
| COc1c2c(c(CC=C(C)C)c(OC(C)=O)c1C(C)=O)OC(C(C)(C)O)C2 (stereo not given) | 97.8% |
| COc1c(CC=C(C)C)c2c(c(O)c1C(C)=O)CC(C(C)(C)O)O2 (racemic) | 94.9% |
| COc1c2c(cc(O)c1C(C)=O)OC(O)C2 (racemic) | 100% |
| COc1cc(/C=C/C(=O)CC(=O)/C=C/c2ccc(O)c(OC)c2)ccc1O [CURCUMIN] | 100% |

system: human gammaherpesvirus 4; experiment: Inhibition of TPA-induced EBV-early antigen activation in human Raji cells assessed as reduction in EBV-EA positive cells at 500 molar ratio per TPA after 48 hrs by indirect immunofluorescence method relative to TPA; values are per cent of control; conditions: not given

| SMILES | level, % of control |
| --- | --- |
| COc1c2c(c(CC=C(C)C)c(O)c1C(C)=O)OC(C)(C)C(O)C2 (racemic) | 26.5% |
| COc1c(CC=C(C)C)c2c(c(OC(C)=O)c1C(C)=O)CC(C(C)(C)O)O2 (stereo not given) | 43.8% |
| COc1c(CCC(C)C)c2c(c(O)c1C(C)=O)CC(O)C(C)(C)O2 (stereo not given) | 36.6% |
| COc1c(CC=C(C)C)c(O)c2c(c1C(C)=O)OC(C)(C)C(O)C2 (racemic) | 27.1% |
| COc1c2c(c(CC=C(C)C)c(O)c1C(C)=O)OC(C(C)(C)O)C2 (racemic) | 30.6% |
| COc1c2c(c(CCC(C)C)c(O)c1C(C)=O)OC(C)(C)C(O)C2 (racemic) | 31.5% |
| COc1c(CC=C(C)C)c2c(c(O)c1C(C)=O)CC(O)C(C)(C)O2 (racemic) | 29.1% |
| COc1c2c(c(CC=C(C)C)c(OC(C)=O)c1C(C)=O)OC(C(C)(C)O)C2 (stereo not given) | 33.9% |
| COc1c(CC=C(C)C)c2c(c(O)c1C(C)=O)CC(C(C)(C)O)O2 (racemic) | 32% |
| COc1c2c(cc(O)c1C(C)=O)OC(O)C2 (racemic) | 53.3% |
| COc1cc(/C=C/C(=O)CC(=O)/C=C/c2ccc(O)c(OC)c2)ccc1O [CURCUMIN] | 21.1% |

system: human gammaherpesvirus 4; experiment: Inhibition of TPA-induced EBV-early antigen activation in human Raji cells assessed as reduction in EBV-EA positive cells at 100 molar ratio per TPA after 48 hrs by indirect immunofluorescence method relative to TPA; values are per cent of control; conditions: not given

| SMILES | level, % of control |
| --- | --- |
| COc1c2c(c(CC=C(C)C)c(O)c1C(C)=O)OC(C)(C)C(O)C2 (racemic) | 65.5% |
| COc1c(CC=C(C)C)c2c(c(OC(C)=O)c1C(C)=O)CC(C(C)(C)O)O2 (stereo not given) | 71% |
| COc1c(CCC(C)C)c2c(c(O)c1C(C)=O)CC(O)C(C)(C)O2 (stereo not given) | 78.8% |
| COc1c(CC=C(C)C)c(O)c2c(c1C(C)=O)OC(C)(C)C(O)C2 (racemic) | 68.2% |
| COc1c2c(c(CC=C(C)C)c(O)c1C(C)=O)OC(C(C)(C)O)C2 (racemic) | 74.3% |
| COc1c2c(c(CCC(C)C)c(O)c1C(C)=O)OC(C)(C)C(O)C2 (racemic) | 76% |
| COc1c(CC=C(C)C)c2c(c(O)c1C(C)=O)CC(O)C(C)(C)O2 (racemic) | 72.5% |
| COc1c2c(c(CC=C(C)C)c(OC(C)=O)c1C(C)=O)OC(C(C)(C)O)C2 (stereo not given) | 78.6% |
| COc1c(CC=C(C)C)c2c(c(O)c1C(C)=O)CC(C(C)(C)O)O2 (racemic) | 75.5% |
| COc1c2c(cc(O)c1C(C)=O)OC(O)C2 (racemic) | 77.9% |
| COc1cc(/C=C/C(=O)CC(=O)/C=C/c2ccc(O)c(OC)c2)ccc1O [CURCUMIN] | 80.1% |

system: human gammaherpesvirus 4; experiment: Inhibition of TPA-induced EBV-early antigen activation in human Raji cells assessed as reduction in EBV-EA positive cells at 1000 molar ratio per TPA after 48 hrs by indirect immunofluorescence method relative to TPA; values are per cent of control; conditions: not given

| SMILES | level, % of control |
| --- | --- |
| COc1c2c(c(CC=C(C)C)c(O)c1C(C)=O)OC(C)(C)C(O)C2 (racemic) | 0% |
| COc1c(CC=C(C)C)c2c(c(OC(C)=O)c1C(C)=O)CC(C(C)(C)O)O2 (stereo not given) | 7% |
| COc1c(CCC(C)C)c2c(c(O)c1C(C)=O)CC(O)C(C)(C)O2 (stereo not given) | 0% |
| COc1c(CC=C(C)C)c(O)c2c(c1C(C)=O)OC(C)(C)C(O)C2 (racemic) | 1.5% |
| COc1c2c(c(CC=C(C)C)c(O)c1C(C)=O)OC(C(C)(C)O)C2 (racemic) | 0% |
| COc1c2c(c(CCC(C)C)c(O)c1C(C)=O)OC(C)(C)C(O)C2 (racemic) | 4.9% |
| COc1c(CC=C(C)C)c2c(c(O)c1C(C)=O)CC(O)C(C)(C)O2 (racemic) | 3% |
| COc1c2c(c(CC=C(C)C)c(OC(C)=O)c1C(C)=O)OC(C(C)(C)O)C2 (stereo not given) | 5.3% |
| COc1c(CC=C(C)C)c2c(c(O)c1C(C)=O)CC(C(C)(C)O)O2 (racemic) | 0% |
| COc1c2c(cc(O)c1C(C)=O)OC(O)C2 (racemic) | 10.8% |
| COc1cc(/C=C/C(=O)CC(=O)/C=C/c2ccc(O)c(OC)c2)ccc1O [CURCUMIN] | 0% |
